Test results as given in ChEMBL document CHEMBL1141199, “N-benzylisatin sulfonamide analogues as potent caspase-3 inhibitors: synthesis, in vitro activity, and molecular modeling studies” (J Med Chem, 2005).

Key:
Caspase-3 = target: T1, Caspase-3 (Homo sapiens, UniProt P42574); assay: Inhibitory activity against caspase 3 using Ac-DEVD-AMC substrate
T1 sequence (P42574 whole entry): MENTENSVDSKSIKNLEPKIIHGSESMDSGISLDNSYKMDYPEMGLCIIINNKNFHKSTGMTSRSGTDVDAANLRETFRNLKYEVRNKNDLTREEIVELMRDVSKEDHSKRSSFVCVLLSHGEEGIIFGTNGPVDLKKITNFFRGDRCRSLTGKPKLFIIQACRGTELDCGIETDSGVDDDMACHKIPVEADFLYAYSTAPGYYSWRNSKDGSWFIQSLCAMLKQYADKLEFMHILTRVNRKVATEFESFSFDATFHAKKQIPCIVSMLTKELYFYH
In short: (§1)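 Substrates at 10 µM: Ac-DEVD-AMC (caspase-3), Ac-VEID-AMC (caspase-6), Ac-IETD-AMC (caspase-8). Serially diluted inhibitors were preincubated 30 min on ice, then run 1–2 h at 37 °C in 5% final DMSO. AMC fluorescence ex 355/em 460 nm. Duplicates; IC50 averaged over three experiments.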

Caspase-6 = target: T2, Caspase-6 (Homo sapiens, UniProt P55212); assay: Inhibitory activity against caspase 6 using Ac-VEID-AMC substrate; in short: as §1
T2 sequence (P55212 whole entry): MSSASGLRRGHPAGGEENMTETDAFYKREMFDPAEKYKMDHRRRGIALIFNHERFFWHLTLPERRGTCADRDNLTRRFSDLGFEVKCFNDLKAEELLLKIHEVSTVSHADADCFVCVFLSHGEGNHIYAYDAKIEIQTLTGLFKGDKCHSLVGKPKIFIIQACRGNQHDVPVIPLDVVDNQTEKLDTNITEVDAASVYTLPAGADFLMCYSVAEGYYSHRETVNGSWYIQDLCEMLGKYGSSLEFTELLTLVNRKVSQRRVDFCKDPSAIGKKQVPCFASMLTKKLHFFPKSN

Caspase-1 = target: T3, Caspase-1 (Homo sapiens, UniProt P29466); assay: Inhibitory activity against caspase 1 using Ac-YVAD-AMC substrate
T3 sequence (P29466 whole entry): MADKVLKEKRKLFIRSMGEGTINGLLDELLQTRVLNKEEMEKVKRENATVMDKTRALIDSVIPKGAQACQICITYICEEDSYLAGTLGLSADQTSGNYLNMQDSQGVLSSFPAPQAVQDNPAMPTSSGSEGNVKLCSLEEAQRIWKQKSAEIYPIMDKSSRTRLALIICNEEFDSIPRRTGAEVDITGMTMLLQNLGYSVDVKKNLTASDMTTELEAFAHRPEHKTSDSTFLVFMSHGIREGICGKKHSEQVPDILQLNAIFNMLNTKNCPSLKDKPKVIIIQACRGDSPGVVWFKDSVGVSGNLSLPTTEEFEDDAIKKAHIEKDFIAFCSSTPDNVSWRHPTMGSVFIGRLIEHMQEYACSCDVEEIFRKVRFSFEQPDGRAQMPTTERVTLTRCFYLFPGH
In short: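 Substrate solution carried an extra 10 mM 2-mercaptoethanol. Inhibitors in DMSO were preincubated 30 min on ice, then run 1–2 h at 37 °C. AMC was read at ex 355/em 460 nm. Duplicates; IC50 is the mean of three experiments.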

Caspase-7 = target: T4, Caspase-7 (Homo sapiens, UniProt P55210); assay: Inhibitory activity against caspase 7 using Ac-DEVD-AMC substrate
T4 sequence (P55210 whole entry): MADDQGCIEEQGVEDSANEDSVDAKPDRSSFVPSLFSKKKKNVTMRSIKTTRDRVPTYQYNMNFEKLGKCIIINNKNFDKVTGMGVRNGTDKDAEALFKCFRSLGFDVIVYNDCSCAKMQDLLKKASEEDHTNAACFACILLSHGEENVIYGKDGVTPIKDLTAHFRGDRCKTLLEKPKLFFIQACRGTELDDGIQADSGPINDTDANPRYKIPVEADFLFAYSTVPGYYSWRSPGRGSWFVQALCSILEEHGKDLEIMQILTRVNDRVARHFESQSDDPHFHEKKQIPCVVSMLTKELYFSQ
In short: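 Substrate solution held a further 10 mM 2-mercaptoethanol for full activation. Enzyme was used at a linear-range level. DMSO inhibitor dilutions (5% final) were preincubated 30 min on ice, then run 1–2 h at 37 °C. AMC read at 355/460 nm. Duplicates; IC50 is the mean of three runs.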

Caspase-8 = Caspase-8 (Homo sapiens, UniProt Q14790); assay: Inhibitory activity against caspase 8 using Ac-IETD-AMC substrate; in short: as §1
Chain of Caspase-8 (Q14790 217-374 limits assumed): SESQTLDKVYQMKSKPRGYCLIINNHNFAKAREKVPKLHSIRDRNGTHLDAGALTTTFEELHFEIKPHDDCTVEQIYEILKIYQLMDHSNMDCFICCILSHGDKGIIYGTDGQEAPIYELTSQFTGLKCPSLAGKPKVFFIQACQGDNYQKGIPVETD
Chain of Caspase-8 (Q14790 385-479 limits assumed): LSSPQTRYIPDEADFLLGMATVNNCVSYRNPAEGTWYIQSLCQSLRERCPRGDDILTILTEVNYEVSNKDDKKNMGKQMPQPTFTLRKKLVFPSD

Compound | IC50 (Caspase-3) [µM] | IC50 (Caspase-6) [µM] | IC50 (Caspase-1) [µM] | IC50 (Caspase-7) [µM] | IC50 (Caspase-8) [µM]
O=C1C(=O)N(Cc2ccccc2)c2ccc(S(=O)(=O)N3CCC[C@H]3COc3cccnc3)cc21 | 0.0052 | > 5 | > 10 | 0.0141 | > 50
COc1ccc(CN2C(=O)C(=O)c3cc(S(=O)(=O)N4CCC[C@H]4COc4ccccc4)ccc32)cc1 | 0.0145 | > 5 | > 10 | 0.0218 | > 50
CSc1ccc(CN2C(=O)C(=O)c3cc(S(=O)(=O)N4CCC[C@H]4COc4ccccc4)ccc32)cc1 | 0.0124 | > 5 | > 50 | 0.041 | > 50
O=C1C(=O)N(Cc2cccc(F)n2)c2ccc(S(=O)(=O)N3CC[C@H]3COc3ccccc3)cc21 | – | > 5 | > 10 | – | > 50
CC(=O)Oc1ccc(CN2C(=O)C(=O)c3cc(S(=O)(=O)N4CCC[C@H]4COc4ccccc4)ccc32)cc1 | 0.012 | > 5 | > 50 | 0.0348 | > 50
O=C1C(=O)N(Cc2ccccc2F)c2ccc(S(=O)(=O)N3CC[C@H]3COc3ccccc3)cc21 | – | > 5 | > 10 | – | > 50
O=C1C(=O)N(Cc2ccnc(F)c2)c2ccc(S(=O)(=O)N3CC[C@H]3COc3ccccc3)cc21 | – | > 5 | > 50 | – | > 50
O=C1Nc2ccc(S(=O)(=O)N3CCC[C@H]3COc3ccccc3)cc2C1=O | – | > 5 | > 10 | – | > 50
O=C1C(=O)N(Cc2cccc(F)n2)c2ccc(S(=O)(=O)N3CCC[C@H]3COc3ccccc3)cc21 | – | > 5 | > 50 | – | > 50
COc1ccc(CN2C(=O)C(=O)c3cc(S(=O)(=O)N4CC[C@H]4COc4ccccc4)ccc32)cc1 | – | > 5 | > 50 | – | > 50
COc1ccc(CN2C(=O)C(=O)c3cc(S(=O)(=O)N4CCC[C@H]4COc4cccnc4)ccc32)cc1 | 0.0039 | > 5 | > 10 | 0.0151 | > 50
CN1C(=O)C(=O)c2cc(S(=O)(=O)N3CC[C@H]3COc3ccccc3)ccc21 | – | > 5 | > 10 | – | > 50
O=C1Nc2ccc(S(=O)(=O)N3CCC[C@H]3COc3ccncc3)cc2C1=O | 0.0204 | > 5 | > 5 | 0.142 | > 50
O=C1C(=O)N(Cc2ccc(O)cc2)c2ccc(S(=O)(=O)N3CCC[C@H]3COc3ccccc3)cc21 | – | > 5 | > 5 | – | > 50
O=C1C(=O)N(Cc2ccnc(F)c2)c2ccc(S(=O)(=O)N3CCC[C@H]3COc3ccccc3)cc21 | – | > 5 | > 50 | – | > 50
O=C1C(=O)N(Cc2ccccc2)c2ccc(S(=O)(=O)N3CCC[C@H]3COc3ccccc3)cc21 | – | > 5 | > 10 | – | > 50
O=C1C(=O)N(Cc2ccc(F)nc2)c2ccc(S(=O)(=O)N3CCC[C@H]3COc3ccccc3)cc21 | – | > 5 | > 50 | – | > 50
O=C1C(=O)N(Cc2ccc(F)cc2)c2ccc(S(=O)(=O)N3CC[C@H]3COc3ccccc3)cc21 | – | > 5 | > 10 | – | > 50
CN1C(=O)C(=O)c2cc(S(=O)(=O)N3CCC[C@H]3COc3cccnc3)ccc21 | 0.0233 | > 5 | > 10 | 0.0949 | > 50
CSc1ccc(CN2C(=O)C(=O)c3cc(S(=O)(=O)N4CCC[C@H]4COc4cccnc4)ccc32)cc1 | 0.0044 | > 5 | > 50 | 0.0233 | > 50
O=C1Nc2ccc(S(=O)(=O)N3CC[C@H]3COc3ccccc3)cc2C1=O | – | > 5 | > 10 | – | > 50
CSc1ccc(CN2C(=O)C(=O)c3cc(S(=O)(=O)N4CC[C@H]4COc4ccccc4)ccc32)cc1 | – | > 5 | > 50 | – | > 50
O=C1C(=O)N(Cc2ccccc2)c2ccc(S(=O)(=O)N3CC[C@H]3COc3ccccc3)cc21 | – | > 5 | > 10 | – | > 50
CN1C(=O)C(=O)c2cc(S(=O)(=O)N3CCC[C@H]3COc3ccccc3)ccc21 | 0.119 | > 5 | > 20 | 0.31 | > 50
O=C1C(=O)N(Cc2ccc(F)cc2)c2ccc(S(=O)(=O)N3CCC[C@H]3COc3cccnc3)cc21 | 0.0084 | > 5 | > 10 | 0.0151 | > 50
O=C1C(=O)N(Cc2ccc(F)cc2)c2ccc(S(=O)(=O)N3CCC[C@H]3COc3ccccc3)cc21 | 0.0121 | > 5 | > 50 | 0.023 | > 50
O=C1Nc2ccc(S(=O)(=O)N3CCC[C@H]3COc3cccnc3)cc2C1=O | 0.0583 | > 5 | > 5 | 0.215 | > 50
O=C1C(=O)N(Cc2ccc(F)nc2)c2ccc(S(=O)(=O)N3CC[C@H]3COc3ccccc3)cc21 | – | > 5 | > 50 | – | > 50
